Measured values taken from ChEMBL document CHEMBL1126841, “Synthesis and structure-activity relationships of 1-acyl-4-((2-methyl-3-pyridyl)cyanomethyl)piperazines as PAF antagonists” (J Med Chem, 1993).

Key:
[1] = molecular target: Platelet-activating factor receptor (Mus musculus) (UniProt Q62035); test: Dose required to inhibit PAF-induced mortality by 50% in mice; type: functional; conditions: Mus sp.
Summary of the method: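 Male Swiss mice (22-26 g), groups of 10; test compound given po (20 mL/kg), controls 1% Tween 80. 60 min later, C18-PAF 100 µg/kg plus propanolol 1 mg/kg injected into a lateral tail vein. Mortality scored 2 h after PAF; % inhibition vs controls. ID50 from linear regression of one curve, ≥4 points. Initial dose 3 mg/kg; further doses only if >50% inhibition.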

[2] = molecular target: Platelet-activating factor receptor (Rattus norvegicus) (UniProt P46002); test: Intravenous dose required to reduce the arterial blood pressure caused by PAF by 50% in rats; type: functional
Summary of the method: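 Male Sprague-Dawley rats (180-220 g) under pentobarbital anesthesia (50 mg/kg ip); carotid blood pressure recorded. Compound in saline given iv (femoral vein) 3 min before PAF 0.5 µg/kg iv; controls got vehicle. % inhibition of hypotension vs controls. ID50 from linear regression of one curve, ≥4 doses, each the mean of ≥2 independent experiments.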

Platelet-activating factor receptor (Rattus norvegicus), sequence (P46002 whole entry): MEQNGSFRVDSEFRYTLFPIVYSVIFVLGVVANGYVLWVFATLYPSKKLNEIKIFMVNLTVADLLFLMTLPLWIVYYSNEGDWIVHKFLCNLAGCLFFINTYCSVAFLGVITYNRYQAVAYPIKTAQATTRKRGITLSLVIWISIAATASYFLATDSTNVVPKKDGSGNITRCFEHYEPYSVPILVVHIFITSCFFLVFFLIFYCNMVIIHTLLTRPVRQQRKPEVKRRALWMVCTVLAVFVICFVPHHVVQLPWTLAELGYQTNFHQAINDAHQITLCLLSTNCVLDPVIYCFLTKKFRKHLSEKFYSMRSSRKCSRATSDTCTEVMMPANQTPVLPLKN
Platelet-activating factor receptor (Mus musculus), sequence (Q62035 whole entry): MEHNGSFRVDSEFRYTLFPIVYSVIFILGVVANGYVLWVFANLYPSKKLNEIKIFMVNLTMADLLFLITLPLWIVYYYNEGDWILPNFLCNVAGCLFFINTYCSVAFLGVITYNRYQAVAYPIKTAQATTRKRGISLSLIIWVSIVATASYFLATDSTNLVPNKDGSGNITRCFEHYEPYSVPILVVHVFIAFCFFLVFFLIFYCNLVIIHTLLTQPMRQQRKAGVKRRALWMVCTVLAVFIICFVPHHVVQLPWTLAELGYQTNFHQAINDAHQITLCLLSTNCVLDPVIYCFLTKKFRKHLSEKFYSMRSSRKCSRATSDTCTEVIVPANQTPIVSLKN

| SMILES | ID50 [1] | ID50 [2] |
| --- | --- | --- |
| Cc1ncccc1C(C#N)N1CCN(C(=O)CC(c2ccccc2)n2cccc2)CC1 (stereo unspecified) | 1 mg/kg | 0.014 mg/kg |
| Cc1ncccc1C(C#N)N1CCN(C(=O)CC(c2ccccc2)N2CCCC2=O)CC1 (stereo unspecified) | 0.13 mg/kg | 0.026 mg/kg |
| Cc1ncccc1C(C#N)N1CCN(C(=O)C[S+]([O-])C(c2ccccc2)c2ccccc2)CC1 (stereo unspecified) | > 3 mg/kg | 0.034 mg/kg |
| Cc1ncccc1C(C#N)N1CCN(C(=O)[C@@H](C)NC(c2ccccc2)c2ccccc2)CC1 (stereo partly specified) | > 3 mg/kg |  |
| Cc1ncccc1C(C#N)N1CCN(C(=O)C(C)(C)C(F)(c2ccccc2)c2ccccc2)CC1 (stereo unspecified) | > 3 mg/kg | 0.34 mg/kg |
| Cc1ncccc1C(C#N)N1CCN(C(=O)CS(=O)(=O)C(c2ccccc2)c2ccccc2)CC1 (stereo unspecified) | > 3 mg/kg | 0.11 mg/kg |
| Cc1ncccc1C(C#N)N1CCN(C(=O)/C=C(\c2ccccc2)C(F)(F)F)CC1 (stereo unspecified) | > 3 mg/kg | 0.12 mg/kg |
| COC(=O)NC(CC(=O)N1CCN(C(C#N)c2cccnc2C)CC1)c1ccc(C(F)(F)F)cc1 (stereo unspecified) | 1.6 mg/kg | 0.014 mg/kg |
| C#CC(c1cccnc1C)N1CCN(C(=O)CNC(c2ccccc2)c2ccccc2)CC1 (stereo unspecified) | > 3 mg/kg |  |
| Cc1ncccc1C(C#N)N1CCN(C(=O)COC(c2ccccc2)c2ccccc2)CC1 (stereo unspecified) | > 3 mg/kg | 0.048 mg/kg |
| Cc1ncccc1C(C#N)N1CCN(C(=O)CON=C(c2ccccc2)c2ccccc2)CC1 (stereo unspecified) | > 3 mg/kg | 0.071 mg/kg |
| Cc1ncccc1C(C#N)N1CCN(C(=O)C=C(c2ccccc2)c2ccccc2)CC1 (stereo unspecified) | 2.2 mg/kg | 0.038 mg/kg |
| Cc1ncccc1C(C#N)N1CCN(C(=O)CC(NC(=O)c2cccnc2O)c2ccccc2)CC1 (stereo unspecified) | > 3 mg/kg | 0.12 mg/kg |
| Cc1ncccc1C(C#N)N1CCN(C(=O)CC(NC(=O)OCc2ccccc2)c2ccccc2)CC1 (stereo unspecified) | > 3 mg/kg | 0.018 mg/kg |
| CO/N=C(/C)C(c1cccnc1C)N1CCN(C(=O)CC(c2ccccc2)c2ccccc2)CC1 (stereo unspecified) | > 3 mg/kg |  |
| Cc1ncccc1C(C#N)N1CCN(C(=O)CC(c2ccccc2)N2CCOC2=O)CC1 (stereo unspecified) | 1 mg/kg | 0.029 mg/kg |
| Cc1ncccc1C(C#N)N1CCN(C(=O)CC(C)c2ccccc2)CC1 (stereo unspecified) | > 3 mg/kg | 0.039 mg/kg |
| Cc1ncccc1C(C#N)N1CCN(C(=O)/C=C(/c2ccccc2)C(F)(F)F)CC1 (stereo unspecified) | > 3 mg/kg |  |
| Cc1ncccc1C(C#N)N1CCN(C(=O)CSC(c2ccccc2)c2ccccc2)CC1 (stereo unspecified) | > 3 mg/kg | 0.058 mg/kg |
| Cc1ncccc1C(C#N)N1CCN(C(=O)CNC(c2ccc(F)cc2)c2ccc(F)cc2)CC1 (stereo unspecified) | 3 mg/kg | 0.049 mg/kg |

| SMILES | ID50 [1] | ID50 [2] |
| --- | --- | --- |
| Cc1ncccc1C(C#N)N1CCN(C(=O)CC(O)(c2ccccc2)c2ccccc2)CC1 (stereo unspecified) | 0.69 mg/kg | 0.039 mg/kg |
| Cc1ncccc1C(C#N)N1CCN(C(=O)CC(C)(O)c2ccccc2)CC1 (stereo unspecified) | > 3 mg/kg | 0.029 mg/kg |
| COC(=O)N(C)C(CC(=O)N1CCN(C(C#N)c2cccnc2C)CC1)c1ccccc1 (stereo unspecified) | 2 mg/kg | 0.036 mg/kg |
| CC(=O)N(CC(=O)N1CCN(C(C#N)c2cccnc2C)CC1)C(c1ccccc1)c1ccccc1 (stereo unspecified) | 2 mg/kg | 0.039 mg/kg |
| Cc1ncccc1C(C#N)N1CCN(C(=O)CC(c2ccccc2)N2CCCC2)CC1 (stereo unspecified) |  | 0.22 mg/kg |
| Cc1ncccc1C(C#N)N1CCN(C(=O)CCNC(c2ccccc2)c2ccccc2)CC1 (stereo unspecified) | 0.62 mg/kg | 0.044 mg/kg |
| Cc1ncccc1C(C#N)N1CCN(C(=O)CCC(c2ccccc2)c2ccccc2)CC1 (stereo unspecified) | > 3 mg/kg | 0.028 mg/kg |
| Cc1ncccc1C(C#N)N1CCN(C(=O)CC(NC(N)=O)c2ccccc2)CC1 (stereo unspecified) | > 3 mg/kg |  |
| CCOC(=O)C(CC(=O)N1CCN(C(C#N)c2cccnc2C)CC1)(c1ccccc1)c1ccccc1 (stereo unspecified) | > 3 mg/kg | 0.12 mg/kg |
| Cc1ncccc1C(C#N)N1CCN(C(=O)CC(NC(=O)c2cccnc2)c2ccccc2)CC1 (stereo unspecified) | 0.41 mg/kg | 0.029 mg/kg |
| Cc1ncccc1C(C#N)N1CCN(C(=O)CC(NC(=O)OC(C)(C)C)c2ccccc2)CC1 (stereo unspecified) | 1.2 mg/kg | 0.049 mg/kg |
| Cc1ncccc1C(C#N)N1CCN(C(=O)CC(c2ccccc2)N(C)Cc2ccccc2)CC1 (stereo unspecified) | > 3 mg/kg | 0.024 mg/kg |
| Cc1ncccc1C(C#N)N1CCN(C(=O)CC(NCc2ccccc2)c2ccccc2)CC1 (stereo unspecified) | 1.2 mg/kg | 0.035 mg/kg |
| Cc1ncccc1C(C#N)N1CCN(C(=O)CC(c2ccccc2)c2ccccc2)CC1 (stereo unspecified) | 0.9 mg/kg | 0.015 mg/kg |
| Cc1ncccc1C(C#N)N1CCN(C(=O)CC(NC(=O)c2ncccc2O)c2ccccc2)CC1 (stereo unspecified) | 3 mg/kg | 0.036 mg/kg |
| Cc1ncccc1C(C#N)N1CCN(C(=O)CC(NS(C)(=O)=O)c2ccccc2)CC1 (stereo unspecified) | 1 mg/kg | 0.017 mg/kg |
| COC(=O)N(Cc1ccccc1)C(CC(=O)N1CCN(C(C#N)c2cccnc2C)CC1)c1ccccc1 (stereo unspecified) | 3 mg/kg | 0.066 mg/kg |
| Cc1ncccc1C(C#N)N1CCN(C(=O)CN(C(c2ccccc2)c2ccccc2)S(C)(=O)=O)CC1 (stereo unspecified) | > 3 mg/kg | 0.083 mg/kg |
| Cc1ncccc1C(C#N)N1CCN(C(=O)CC(NC(=O)c2ccccc2)c2ccccc2)CC1 (stereo unspecified) | > 3 mg/kg | 0.056 mg/kg |
| Cc1ncccc1C(C#N)N1CCN(C(=O)CC(NC(=O)OCC(C)C)c2ccccc2)CC1 (stereo unspecified) | > 3 mg/kg | 0.017 mg/kg |

| SMILES | ID50 [1] | ID50 [2] |
| --- | --- | --- |
| C#CCNC(CC(=O)N1CCN(C(C#N)c2cccnc2C)CC1)c1ccccc1 (stereo unspecified) | 3 mg/kg |  |
| Cc1ncccc1C(C#N)N1CCN(C(=O)CC(NS(=O)(=O)c2ccccc2)c2ccccc2)CC1 (stereo unspecified) | > 3 mg/kg | 0.04 mg/kg |
| Cc1ncccc1C(C#N)N1CCN(C(=O)CN(C=O)C(c2ccccc2)c2ccccc2)CC1 (stereo unspecified) | 1.5 mg/kg | 0.016 mg/kg |
| CC(=O)NC(CC(=O)N1CCN(C(C#N)c2cccnc2C)CC1)c1ccccc1 (stereo unspecified) | 0.09 mg/kg | 0.035 mg/kg |
| Cc1ncccc1C(C#N)N1CCN(C(=O)CC(c2ccccc2)C(F)(F)F)CC1 (stereo unspecified) | > 3 mg/kg | 0.023 mg/kg |
| Cc1ncccc1C(C#N)N1CCN(C(=O)CC(O)(c2ccc(F)cc2)c2ccc(F)cc2)CC1 (stereo unspecified) | > 3 mg/kg | 0.051 mg/kg |
| Cc1ncccc1C(C#N)N1CCN(C(=O)CC(N)c2ccccc2)CC1 (stereo unspecified) | > 3 mg/kg | 0.92 mg/kg |
| Cc1ncccc1C(C#N)N1CCN(C(=O)[C@H](CO)NC(c2ccccc2)c2ccccc2)CC1 (stereo partly specified) | 2.4 mg/kg | 0.02 mg/kg |
| CNC(CC(=O)N1CCN(C(C#N)c2cccnc2C)CC1)c1ccccc1 (stereo unspecified) | 3 mg/kg | 0.067 mg/kg |
| CCOC(=O)C(c1cccnc1C)N1CCN(C(=O)CC(c2ccccc2)c2ccccc2)CC1 (stereo unspecified) | > 30 mg/kg |  |
| Cc1ncccc1C(CO)N1CCN(C(=O)CC(c2ccccc2)c2ccccc2)CC1 (stereo unspecified) | > 3 mg/kg |  |
| Cc1ncccc1C(C#N)N1CCN(C(=O)CC(O)(c2ccccc2)c2cccnc2)CC1 (stereo unspecified) | 1 mg/kg | 0.042 mg/kg |
| Cc1ncccc1C(C#N)N1CCN(C(=O)CNC2c3ccccc3-c3ccccc32)CC1 (stereo unspecified) | > 3 mg/kg | 0.085 mg/kg |
| Cc1ncccc1C(C#N)N1CCN(C(=O)CNC(C)(c2ccccc2)c2ccccc2)CC1 (stereo unspecified) | > 3 mg/kg | 0.057 mg/kg |
| C=CCNC(CC(=O)N1CCN(C(C#N)c2cccnc2C)CC1)c1ccccc1 (stereo unspecified) | 1 mg/kg |  |
| Cc1ncccc1C(C#N)N1CCN(C(=O)CC(NCc2cccnc2)c2ccccc2)CC1 (stereo unspecified) | > 3 mg/kg | 0.029 mg/kg |
| Cc1ncccc1C(C#N)N1CCN(C(=O)CC(NC(=O)Oc2ccccc2)c2ccccc2)CC1 (stereo unspecified) | > 3 mg/kg | 0.036 mg/kg |
| Cc1ncccc1C(C#N)N1CCN(C(=O)[C@H](C)NC(c2ccccc2)c2ccccc2)CC1 (stereo partly specified) | 1.6 mg/kg | 0.025 mg/kg |
